Measured values: ChEMBL document CHEMBL1122552, “Synthesis and biological evaluation of 6-amino-1H-pyrrolo[3,2-c]pyridin-4(5H)-one (3,7-dideazaguanine)” (1984)
Values after ≈ are worked out from the molar mass of the structure shown.

Assays:
Human alphaherpesvirus 2 = assay: The minimum inhibitory concentration required to reduce HSV-2 (G) induced cytopathogenicity in primary rabbit kidney cells by 50%; type: functional
Method in brief: (§1)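 Inhibition of virus-induced cytopathogenicity in primary rabbit kidney cells. The minimal inhibitory concentration (μg/mL) is the one reducing cytopathogenicity by 50%, scored when cytopathogenicity was complete in virus-infected untreated controls. Minimal cytotoxic concentration was taken as the one causing microscopically detectable change in cell morphology; 400 μg/mL was the highest concentration tested.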

Mus musculus [1] = assay: Compound was evaluated for median life span after tumor implantation at a dose of 400 mg/kg; type: functional
Method in brief: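 P388 leukemia cells (10^6) implanted ip in groups of 6 BDF1 mice, with 30 untreated controls. Therapy began 24 h later: compound in saline given ip on days 1-5. Recorded median life span in days after implant, T/C %, and body-weight change of treated minus control animals.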

Mus musculus [2] = assay: Compound was evaluated for median life span after tumor implantation at a dose of 200 mg/kg; type: functional
Method in brief: (§2)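 P388 leukemia cells (10^6) implanted ip in groups of 6 CDF1 mice, with 30 untreated controls. Therapy began 24 h later: compound in saline given ip on days 1-5. Recorded median life span in days after implant, T/C %, and body-weight change of treated minus control animals.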

Mus musculus [3] = assay: Compound was evaluated for median life span after tumor implantation at a dose of 50 mg/kg; type: functional; method in brief: as §2
Mus musculus [4] = assay: Compound was evaluated for value at a dose of 100 mg/kg; type: functional
Method in brief: (§3)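 Experiment 1: 10^6 P388 cells implanted ip in groups of 6 CDF1 mice, with 30 untreated controls. Therapy began 24 h later: saline solution given ip on days 1-5. Value is T/C, %, of median life span (days postimplant) against untreated controls.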

Coxsackievirus = assay: The minimum inhibitory concentration required to reduce Coxsackie virus type B4 induced cytopathogenicity in primary rabbit kidney cells by 50%; type: functional
Mus musculus [5] = assay: Compound was evaluated for value at a dose of 400 mg/kg; type: functional
Method in brief: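 Experiment 2: 10^6 P388 cells implanted ip in groups of 6 BDF1 mice, with 30 untreated controls. Therapy began 24 h later: saline solution given ip on days 1-5. Value is T/C, %, of median life span (days postimplant) against untreated controls.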

Mus musculus [6] = assay: Effect on mice inoculated with P388 Lymphocytic leukemia, was studied. Compound dose is 400 mg/kg (Exp-1)Average animal body weight change of test group minus that of control animals; type: functional
[7] = Ability to inhibit growth of TG-1 cells (a mutant cell line resistant to 6-thioguanine and lacks hypoxanthine-guanine phosphoribosyltransferase) was determined
CHO = assay: Ability to inhibit growth of CHO cells was determined; type: functional; conditions: Cricetulus griseus
Method in brief: (§4)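 Clonogenic growth assay: log-phase cells trypsinized, diluted in McCoy's 5A with dialyzed fetal calf serum, about 200 cells per dish. Cells were grown at 0.5–3000 μM for 7 days at 37.5 °C in humidified CO2, then fixed in 10% formaldehyde and stained with 0.1% crystal violet. The minimum inhibitory concentration is the lowest tested concentration giving clones of fewer than 50 cells.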

Mus musculus [8] = assay: Compound was evaluated for value at a dose of 50 mg/kg; type: functional; method in brief: as §3
Mus musculus [9] = assay: Effect on mice inoculated with P388 Lymphocytic leukemia, was studied. Compound dose is 200 mg/kg (Exp-1)Average animal body weight change of test group minus that of control animals.; type: functional
Method in brief: (§5)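 Experiment 1: P388 cells (10^6) implanted ip in CDF1 mice, 6 per group, 30 untreated controls. Dosing in saline, ip, on days 1-5, starting 24 h after implant. Reported value is the mean body weight change of the treated group minus that of the controls, in g.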

[10] = test system: Vesicular stomatitis virus; assay: The minimum inhibitory concentration required to reduce VSV induced cytopathogenicity in primary rabbit kidney cells by 50%; type: functional
Mus musculus [11] = assay: Effect on mice inoculated with P388 Lymphocytic leukemia, was studied. Compound dose is 100 mg/kg (Exp-1)Average animal body weight change of test group minus that of control animals.; type: functional; method in brief: as §5
Mus musculus [12] = assay: Effect on mice inoculated with P388 Lymphocytic leukemia, was studied. Compound dose is 50 mg/kg (Exp-1)Average animal body weight change of test group minus that of control animals.; type: functional; method in brief: as §5
Mus musculus [13] = assay: Compound was evaluated for median life span after tumor implantation at a dose of 100 mg/kg; type: functional; method in brief: as §2
Mus musculus [14] = assay: Compound was evaluated for value at a dose of 200 mg/kg; type: functional; method in brief: as §3
Human alphaherpesvirus 1 = assay: The minimum inhibitory concentration required to reduce HSV-1(KOS) induced cytopathogenicity in primary rabbit kidney cells by 50%; type: functional; method in brief: as §1
AA6 = assay: Ability to inhibit growth of AA-6 cells (a mutant cell line resistant to 8-azaadenine and lacks […]) was determined; type: functional; conditions: Cricetulus griseus; method in brief: as §4

Compound	MIC (Human alphaherpesvirus 2)	Median life span (Mus musculus [1])	Median life span (Mus musculus [2])	Median life span (Mus musculus [3])	T/C (Mus musculus [4])	MIC (Coxsackievirus)	T/C (Mus musculus [5])	Activity (Mus musculus [6])	MIC [7]	MIC (CHO)	T/C (Mus musculus [8])	Activity (Mus musculus [9])	MIC [10]	Activity (Mus musculus [11])	Activity (Mus musculus [12])	Median life span (Mus musculus [13])	T/C (Mus musculus [14])	MIC (Human alphaherpesvirus 1)	MIC (AA6)
Nc1cc2[nH]ccc2c(O)n1	> 400 µg/mL	16.3 days	12.4 days	11.7 days	113%	> 400 µg/mL	126%	-0.7 g	1000 µM (≈ 149 µg/mL)	1000 µM (≈ 149 µg/mL)	108%	-1.6 g	> 400 µg/mL	-0.6 g	-0.2 g	12.3 days	114%	> 400 µg/mL	1000 µM (≈ 149 µg/mL)
Nc1ncnc2c1ncn2C[C@H](O)CO [(S)-DHPA]	> 400 µg/mL																	> 400 µg/mL	
Nc1cc2[nH]cnc2c(=O)[nH]1 [DEZAGUANINE]	150 µg/mL (≈ 999 µM)								1500 µM (≈ 225 µg/mL)	10 µM (≈ 1.5 µg/mL)								4 µg/mL (≈ 26.6 µM)	500 µM (≈ 75.1 µg/mL)
NC(=O)c1ncn([C@@H]2O[C@H](CO)[C@@H](O)[C@H]2O)n1 [RIBAVIRIN]	> 400 µg/mL																	> 400 µg/mL	
